Reference: publication PMC10463567 (Journal of medicinal chemistry, 2023)
“And” between values parts separate entries of the source, which are not always exact repeats. Equal values may be shown once. “Also recorded” adds a separate entry of the source. Where a name gives a salt, the structure may show the parent alone.

Experiments:
[1] = tested on: ZIKV (FLR strain, Colombia, 2015); test: Anti-ZIKV; assay type: cell-based, Zika virus; details: Vero cells; for % inhibition of ZIKV at 10 μM: ZIKV FLV (FLR) strain, viral titer vs untreated
Vero cells = test: Cytotoxicity to Vero cells in the anti-ZIKV screen; assay type: cell-based, monkey; details: 10 μM screen; in Table 2 printed in the % inhibition at 10 μM column
Procedure, shortened: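 Cytopathic effect and cell death were scored by microscope, with MTT to quantitate viable cells. Compounds giving CPE-like phenotype or cell death at 10 μM were flagged as cytotoxic.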

ZIKV RNA = test: Quantitative RT-PCR of ZIKV RNA copies in supernatant of infected Vero cells; assay type: cell-based, Zika virus
Procedure, shortened: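 Viral RNA was extracted with TRIzol from 50 μL of culture supernatant. One-step TaqMan RT-qPCR used ZIKV-specific primers and probe amplifying envelope gene region 3. ZIKV RNA was expressed as copies/mL, calculated from a standard curve.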

ZIKV = test: Anti-ZIKV activity in Vero cells with added glutathione; assay type: cell-based, Zika virus; details: 1 mM GSH in culture media
Procedure, shortened: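 ZIKV (FLR strain) infected Vero cells were given test compound in culture medium supplemented with 1 mM glutathione, a nucleophilic thiol, to test whether the compound acts by covalent reaction. Anti-ZIKV activity was read in the cell-based antiviral assay.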

ZIKV (FLV strain) = test: Time-of-addition; assay type: cell-based, Zika virus; details: 1 μM, added together with virus, Vero cells
[2] = tested on: Zika virus NS5, NS3 and capsid proteins; test: Western blot of viral NS5, NS3 and capsid proteins in ZIKV-infected Vero cells; assay type: cell-based; details: 48h

Compound: 3-(3-tert-Butylphenyl)-2-[2-(1-naphthyl)ethenyl]-4(3H)-quinazolinone [Compound 19]
- % inhibition of ZIKV at 10 μM ([1]; 10 μM, 10 µM): 68% and 68.4%

Compound: 3-(3-tert-Butylphenyl)-2-[2-(3-methoxyl-2-pyridinyl)ethenyl]-4(3H)-quinazolinone [Compound 11]
- % inhibition of ZIKV at 10 μM ([1]; 10 μM): 0%

Compound: 3-(3-tert-Butylphenyl)-2-[2-(4-trifluoromethyl-3-pyridinyl)ethenyl]-4(3H)-quinazolinone [Compound 3]
- % inhibition of ZIKV at 10 μM ([1]; 10 μM): 90.0%

Compound: 6-(4-Methylpiperazin-1-yl)-3-(3-tert-butylphenyl)-2-(2,6-dimethoxystyryl)-4(3H)-quinazolinone [Compound 40]
- Cytotoxicity to Vero cells (Vero cells): Cytotoxic

Compound: 6-(Piperidin-1-yl)-3-(3-tert-butylphenyl)-2-(2,6-dimethoxystyryl)-4(3H)-quinazolinone [Compound 39]
- % inhibition of ZIKV at 10 μM ([1]; 10 μM): 96.8%

Compound: CCN(CC)c1ccc2nc(/C=C/c3cccc(OC)n3)n(-c3cccc(C(C)(C)C)c3)c(=O)c2c1 [Compound 1, 6-Diethylamino-3-(3-tert-butylphenyl)-2-[2-(6-methoxyl-2-pyridinyl)ethenyl]-4(3H)-quinazolinone]
- fold activity enhancement to inhibit ZIKV replication compared to unsubstituted compound 11 ([1]; 10 μM): ≥ 1,000 fold

Compound: CC(C)(C)c1cccc(-n2c(/C=C/c3cccnc3)nc3ccccc3c2=O)c1 [Compound 12, 3-(3-tert-Butylphenyl)-2-[2-(3-pyridinyl)ethenyl]-4(3H)-quinazolinone]
- % inhibition of ZIKV at 10 μM ([1]; 10 μM): inactive

Compound: CC(C)(C)c1cccc(-n2c(/C=C/c3ccccc3)nc3ccccc3c2=O)c1 [Compound 15, 3-(3-tert-Butylphenyl)-2-(2-phenylethenyl)-4(3H)-quinazolinone]
- % inhibition of ZIKV at 10 μM ([1]; 10 μM): inactive

Compound: COc1cccc(/C=C/c2nc3ccc(Cl)cc3c(=O)n2-c2cccc(C(C)(C)C)c2)n1 [Compound 20, 6-Chloro-3-(3-tert-butylphenyl)-2-[2-(6-methoxyl-2-pyridinyl)ethenyl]-4(3H)-quinazolinone]
- % inhibition of ZIKV at 10 μM ([1]; 10 μM): inactive

Compound: COc1ccc2nc(/C=C/c3cccc(OC)n3)n(-c3cccc(C(C)(C)C)c3)c(=O)c2c1 [Compound 21, 6-Methoxy-3-(3-tert-butylphenyl)-2-[2-(6-methoxyl-2-pyridinyl)ethenyl]-4(3H)-quinazolinone]
- % inhibition of ZIKV at 10 μM ([1]; 10 μM): inactive

Compound: COc1cccc(/C=C/c2nc3ccc(N4CCCCC4)cc3c(=O)n2-c2cccc(C(C)(C)C)c2)n1 [Compound 22, 6-(Piperidin-1-yl)-3-(3-tert-butylphenyl)-2-[2-(6-methoxyl-2-pyridinyl)ethenyl]-4(3H)-quinazolinone]
- ZIKV RNA copies in the supernatant (ZIKV RNA): dose-dependently reduce

Compound: COc1cccc(/C=C/c2nc3ccc(N4CCNCC4)cc3c(=O)n2-c2cccc(C(C)(C)C)c2)n1 [Compound 25, 6-(Piperazin-1-yl)-3-(3-tert-butylphenyl)-2-[2-(6-methoxyl-2-pyridinyl)ethenyl]-4(3H)-quinazolinone hydrochloride]
- Cytotoxicity to Vero cells (Vero cells): significant cytotoxicity; also recorded: Cytotoxic

Compound: COc1cccc(/C=C/c2nc3ccc(N4CCN(C)CC4)cc3c(=O)n2-c2cccc(C(C)(C)C)c2)n1 [Compound 26, 6-(4-Methylpiperazin-1-yl)-3-(3-tert-butylphenyl)-2-[2-(6-methoxyl-2-pyridinyl)ethenyl]-4(3H)-quinazolinone]
- Cytotoxicity to Vero cells (Vero cells): Cytotoxic

Compound: COc1cccc(/C=C/c2nc3ccc(N4CCOCC4)cc3c(=O)n2-c2cccc(C(C)(C)C)c2)n1 [Compound 27, 6-Morpholino-3-(3-tert-butylphenyl)-2-[2-(6-methoxyl-2-pyridinyl)ethenyl]-4(3H)-quinazolinone]
- anti-ZIKV activity in the presence of GSH (ZIKV): not affected
- viral titer reduction, 2h-pretreatment (ZIKV (FLV strain)): ≥ 90%
- cellular levels of viral NS5, NS3 and capsid proteins [2]: significantly reduce
- Cytotoxicity to Vero cells (Vero cells): without cytotoxicity
- fold more potent antiviral activity than compound 22 ([1]; ZIKV-FLR, EC50 comparison): ~ 4 ×
- ZIKV RNA copies in the supernatant (ZIKV RNA): dose-dependently reduce

Compound: COc1cccc(/C=C/c2nc3ccc(N4CCC(N5CCOCC5)CC4)cc3c(=O)n2-c2cccc(C(C)(C)C)c2)n1 [Compound 28, 6-(4-Morpholinopiperidin-1-yl)-3-(3-tert-butylphenyl)-2-[2-(6-methoxyl-2-pyridinyl)ethenyl]-4(3H)-quinazolinone]
- Cytotoxicity to Vero cells (Vero cells): without cytotoxicity

Compound: COc1cccc(/C=C/c2nc3ccc(-c4ccncc4)cc3c(=O)n2-c2cccc(C(C)(C)C)c2)n1 [Compound 29, 6-(Pyridin-4-yl)-3-(3-tert-butylphenyl)-2-[2-(6-methoxypyridin-2-yl)vinyl]-4(3H)-quinazolinone dihydrochloride]
- % inhibition of ZIKV at 10 μM ([1]; 10 μM): inactive

Compound: COc1cccc(-c2ccc3nc(/C=C/c4cccc(OC)n4)n(-c4cccc(C(C)(C)C)c4)c(=O)c3c2)c1 [Compound 30, 6-(3-Methoxyphenyl)-3-(3-tert-butylphenyl)-2-[2-(6-methoxypyridin-2-yl)vinyl]-4(3H)-quinazolinone]
- % inhibition of ZIKV at 10 μM ([1]; 10 μM): inactive

Compound: CC(C)(C)c1cccc(-n2c(/C=C/c3ccc(C(F)(F)F)cc3)nc3ccc(N4CCCCC4)cc3c2=O)c1 [Compound 36]
- % inhibition of ZIKV at 10 μM ([1]; 10 μM, 10 µM): 90%

Compound: COc1cccc(CCc2nc3ccc(N4CCCCC4)cc3c(=O)n2-c2cccc(C(C)(C)C)c2)n1 [Compound 53, 6-(Piperidin-1-yl)-3-(3-tert-butylphenyl)-2-[2-(6-methoxypyridin-2-yl)ethyl]-4(3H)-quinazolinone]
- % inhibition of ZIKV at 10 μM ([1]; 10 μM): inactive

Compound: COc1cccc(CCc2nc3ccc(N4CCOCC4)cc3c(=O)n2-c2cccc(C(C)(C)C)c2)n1 [Compound 54, 6-Morpholino-3-(3-tert-butylphenyl)-2-[2-(6-methoxypyridin-2-yl)ethyl]-4(3H)-quinazolinone]
- % inhibition of ZIKV at 10 μM ([1]; 10 μM): inactive
